Experimental data as given in ChEMBL document CHEMBL1149771, “Antimicrobial studies of 2,4-dichloro-5-fluorophenyl containing oxadiazoles” (2008).
Values after ≈ are worked out from the molar mass of the structure shown.

Experiments:
Format in all cases: functional
Staphylococcus aureus [1] = assay: Antibacterial activity against Staphylococcus aureus ATCC 25923 at 37 degC after 24 hrs by disc diffusion method
In short: (§1)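 Disc diffusion on nutrient agar. Plates were spread with 1–2 × […] c.f.u./ml inoculum (0.5 McFarland). Sterile 6.25 mm filter-paper discs were soaked in a known concentration of compound and placed on the agar. Plates were inverted and incubated 24 h at 37 °C. Inhibition zones (mm) were read against solvent and growth controls, with ciprofloxacin as reference.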

Escherichia coli [2] = assay: Antibacterial activity against Escherichia coli ATCC 25922 at 37 degC after 24 hrs by disc diffusion method; in short: as §1
Klebsiella pneumoniae [3] = assay: Antibacterial activity against Klebsiella pneumoniae ATCC 25922 at 37 degC after 24 hrs by disc diffusion method; in short: as §1
Pseudomonas aeruginosa [4] = assay: Antibacterial activity against Pseudomonas aeruginosa ATCC 27853 at 37 degC after 24 hrs by disc diffusion method; in short: as §1
Staphylococcus aureus [5] = assay: Antibacterial activity against Staphylococcus aureus ATCC 25923 at 37 degC after 24 hrs by broth dilution method; conditions: ATCC 25923, 24 h
In short: (§2)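 Broth dilution MIC. Nutrient broth held two-fold serial dilutions of compound and was inoculated with about 5 × 10⁵ c.f.u. of actively dividing bacteria. Cultures ran 24 h at 37 °C, with growth checked visually and spectrophotometrically. MIC was the lowest concentration arresting growth. Ciprofloxacin was the standard.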

Escherichia coli [6] = assay: Antibacterial activity against Escherichia coli ATCC 25922 at 37 degC after 24 hrs by broth dilution method; conditions: ATCC 25922, 24 h; in short: as §2
Klebsiella pneumoniae [7] = assay: Antibacterial activity against Klebsiella pneumoniae ATCC 25922 at 37 degC after 24 hrs by broth dilution method; conditions: recultured, in the assay text read “Klebsiella pneumoniae (recultured)” for “Klebsiella pneumoniae ATCC 25922”; in short: as §2
Pseudomonas aeruginosa [8] = assay: Antibacterial activity against Pseudomonas aeruginosa ATCC 27853 at 37 degC after 24 hrs by broth dilution method; conditions: ATCC 27853, 24 h; in short: as §2
Staphylococcus aureus [9] = assay: Antibacterial activity against Staphylococcus aureus ATCC 25923 at 35 degC after 18 to 24 hrs
In short: (§3)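 Bactericidal endpoint (MBC) taken from the broth-dilution MIC tubes. 0.1 ml from each tube was spread on agar plates and c.f.u. counted after 18–24 h. MBC was the lowest concentration completely killing the bacteria.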

Escherichia coli [10] = assay: Antibacterial activity against Escherichia coli ATCC 25922 at 35 degC after 18 to 24 hrs; in short: as §3
Klebsiella pneumoniae [11] = assay: Antibacterial activity against Klebsiella pneumoniae ATCC 25922 at 35 degC after 18 to 24 hrs; conditions: recultured, in the assay text read “Klebsiella pneumoniae (recultured)” for “Klebsiella pneumoniae ATCC 25922”; in short: as §3
Pseudomonas aeruginosa [12] = assay: Antibacterial activity against Pseudomonas aeruginosa ATCC 27853 at 35 degC after 18 to 24 hrs; in short: as §3
Candida albicans [13] = assay: Antifungal activity against Candida albicans at 37 degC after 3 to 4 days by agar dilution method; conditions: for Activity: in the assay text read “agar diffusion method” for “agar dilution method”
In short: (§4)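 Agar well diffusion for fungi, compounds in DMSO. Sabouraud agar was adjusted to pH 5.7 and lawned with a saline spore suspension (a loopful in 3 ml). Plates were dried 1 h at 37 °C, then wells were punched. Incubation was 3–4 days at 37 °C, with controls in triplicate. Inhibition zones were measured against controls, with griseofulvin as standard.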

Aspergillus fumigatus [14] = assay: Antifungal activity against Aspergillus fumigatus at 37 degC after 3 to 4 days by agar […] method; in short: as §4
Talaromyces marneffei [15] = assay: Antifungal activity against Penicillium marneffei at 37 degC after 3 to 4 days by agar […] method; in short: as §4
[16] = system: Trichophyton mentagrophytes; assay: Antifungal activity against Trichophyton mentagrophytes at 37 degC after 3 to 4 days by agar dilution method; conditions: in the assay text read “agar diffusion method” for “agar dilution method”; in short: as §4
Candida albicans [17] = assay: Antifungal activity against Candida albicans at 35 degC after 48 hrs by broth dilution method
In short: (§5)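 Fungal MIC by broth dilution. Two-fold serial dilutions of compound in nutrient broth were inoculated with about 1.6 × 10⁴–6 × 10⁴ c.f.u./ml. Incubation was 48 h at 35 °C. MIC was the lowest concentration arresting fungal growth.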

Aspergillus fumigatus [18] = assay: Antifungal activity against Aspergillus fumigatus at 35 degC after 48 hrs by broth dilution method; in short: as §5
Talaromyces marneffei [19] = assay: Antifungal activity against Penicillium marneffei at 35 degC after 48 hrs by broth dilution method; in short: as §5
[20] = system: Trichophyton mentagrophytes; assay: Antifungal activity against Trichophyton mentagrophytes at 35 degC after 48 hrs by broth dilution method; in short: as §5
Candida albicans [21] = assay: Antifungal activity against Candida albicans at 35 degC after 48 hrs
In short: (§6)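 Fungicidal endpoint (MFC). 0.1 ml from each broth-dilution tube was spread on agar plates and c.f.u. counted after 48 h at 35 °C. MFC was the lowest concentration killing 99.9% of the inoculum.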

Aspergillus fumigatus [22] = assay: Antifungal activity against Aspergillus fumigatus at 35 degC after 48 hrs; in short: as §6
Talaromyces marneffei [23] = assay: Antifungal activity against Penicillium marneffei at 35 degC after 48 hrs; in short: as §6
[24] = system: Trichophyton mentagrophytes; assay: Antifungal activity against Trichophyton mentagrophytes at 35 degC after 48 hrs; in short: as §6

| Compound | MIC (Staphylococcus aureus [5]) | MIC (Escherichia coli [6]) | MIC (Klebsiella pneumoniae [7]) | MIC (Pseudomonas aeruginosa [8]) | MIC (Candida albicans [17]) | MIC (Aspergillus fumigatus [18]) | MIC (Talaromyces marneffei [19]) | MIC [20] | inhibition zone (IZ) (Escherichia coli [2]) | inhibition zone (IZ) (Pseudomonas aeruginosa [4]) | MBC (Staphylococcus aureus [9]) | MBC (Escherichia coli [10]) | MBC (Klebsiella pneumoniae [11]) | MBC (Pseudomonas aeruginosa [12]) | inhibition zone (IZ) (Candida albicans [13]) | inhibition zone (IZ) (Talaromyces marneffei [15]) | MFC (Candida albicans [21]) | MFC (Aspergillus fumigatus [22]) | MFC (Talaromyces marneffei [23]) | MFC [24] | also measured |
| --- | --- | --- | --- | --- | --- | --- | --- | --- | --- | --- | --- | --- | --- | --- | --- | --- | --- | --- | --- | --- | --- |
| Cc1ccccc1OCc1nnc(-c2cc(F)c(Cl)cc2Cl)o1 | 6.25 mg/L (≈ 17.7 µM) | 6.25 mg/L (≈ 17.7 µM) | 12.5 mg/L (≈ 35.4 µM) | 6.25 mg/L (≈ 17.7 µM) | 12.5 mg/L (≈ 35.4 µM) | 25 mg/L (≈ 70.8 µM) | 25 mg/L (≈ 70.8 µM) | > 100 mg/L | 27 mm | 28 mm | 25 mg/L (≈ 70.8 µM) | 25 mg/L (≈ 70.8 µM) | 50 mg/L (≈ 142 µM) | 6.25 mg/L (≈ 17.7 µM) | 15 mm | 8 mm | 25 mg/L (≈ 70.8 µM) | 100 mg/L (≈ 283 µM) | 100 mg/L (≈ 283 µM) | > 100 mg/L | inhibition zone (IZ) (Staphylococcus aureus [1]): 19 mm; inhibition zone (IZ) (Klebsiella pneumoniae [3]): 16 mm; inhibition zone (IZ) (Aspergillus fumigatus [14]): 10 mm; Activity [16]: >100 µg/mL |
| Cc1cc(Cl)ccc1OCc1nnc(-c2cc(F)c(Cl)cc2Cl)o1 | 6.25 mg/L (≈ 16.1 µM) | 6.25 mg/L (≈ 16.1 µM) | 6.25 mg/L (≈ 16.1 µM) | 6.25 mg/L (≈ 16.1 µM) | 6.25 mg/L (≈ 16.1 µM) | 6.25 mg/L (≈ 16.1 µM) | 6.25 mg/L (≈ 16.1 µM) | 6.25 mg/L (≈ 16.1 µM) | 24 mm | 29 mm | 6.25 mg/L (≈ 16.1 µM) | 12.5 mg/L (≈ 32.2 µM) | 6.25 mg/L (≈ 16.1 µM) | 6.25 mg/L (≈ 16.1 µM) | 28 mm | 19 mm | 6.25 mg/L (≈ 16.1 µM) | 6.25 mg/L (≈ 16.1 µM) | 6.25 mg/L (≈ 16.1 µM) | 25 mg/L (≈ 64.5 µM) | inhibition zone (IZ) (Staphylococcus aureus [1]): 20 mm; inhibition zone (IZ) (Klebsiella pneumoniae [3]): 19 mm; inhibition zone (IZ) (Aspergillus fumigatus [14]): 25 mm; inhibition zone (IZ) [16]: 22 mm |

Now from value to compound, other results behind:

| MIC (Staphylococcus aureus [5]) | MIC (Escherichia coli [6]) | MIC (Klebsiella pneumoniae [7]) | MIC (Pseudomonas aeruginosa [8]) | MIC (Candida albicans [17]) | MIC (Aspergillus fumigatus [18]) | MIC (Talaromyces marneffei [19]) | MIC [20] | Compound | inhibition zone (IZ) (Escherichia coli [2]) | inhibition zone (IZ) (Pseudomonas aeruginosa [4]) | MBC (Staphylococcus aureus [9]) | MBC (Escherichia coli [10]) | MBC (Klebsiella pneumoniae [11]) | MBC (Pseudomonas aeruginosa [12]) | inhibition zone (IZ) (Candida albicans [13]) | inhibition zone (IZ) (Talaromyces marneffei [15]) | MFC (Candida albicans [21]) | MFC (Aspergillus fumigatus [22]) | MFC (Talaromyces marneffei [23]) | MFC [24] | also measured |
| --- | --- | --- | --- | --- | --- | --- | --- | --- | --- | --- | --- | --- | --- | --- | --- | --- | --- | --- | --- | --- | --- |
| > 100 mg/L | 6.25 mg/L (≈ 12.5 µM) | 25 mg/L (≈ 49.9 µM) | 25 mg/L (≈ 49.9 µM) | 6.25 mg/L (≈ 12.5 µM) | > 100 mg/L | 12.5 mg/L (≈ 25 µM) | > 100 mg/L | Fc1cc(-c2cc(-c3nnc(COc4ccccc4Cl)o3)c3ccccc3n2)c(Cl)cc1Cl | 20 mm | 22 mm | > 100 mg/L | 50 mg/L (≈ 99.9 µM) | 100 mg/L (≈ 200 µM) | 50 mg/L (≈ 99.9 µM) | 20 mm | 12 mm | 12.5 mg/L (≈ 25 µM) | > 100 mg/L | 25 mg/L (≈ 49.9 µM) | > 100 mg/L | Activity (Staphylococcus aureus [1]): >100 µg/mL; Activity (Klebsiella pneumoniae [3]): >100 µg/mL; Activity (Aspergillus fumigatus [14]): >100 µg/mL; Activity [16]: >100 µg/mL |
| > 100 mg/L | 12.5 mg/L (≈ 24.3 µM) | > 100 mg/L | 6.25 mg/L (≈ 12.1 µM) | > 100 mg/L | 12.5 mg/L (≈ 24.3 µM) | 12.5 mg/L (≈ 24.3 µM) | > 100 mg/L | Cc1cc(OCc2nnc(-c3cc(-c4cc(F)c(Cl)cc4Cl)nc4ccccc34)o2)ccc1Cl | 17 mm | 26 mm | > 100 mg/L | 25 mg/L (≈ 48.6 µM) | > 100 mg/L | 25 mg/L (≈ 48.6 µM) |  | 12 mm | > 100 mg/L | 25 mg/L (≈ 48.6 µM) | 50 mg/L (≈ 97.1 µM) | > 100 mg/L | Activity (Staphylococcus aureus [1]): >100 µg/mL; Activity (Klebsiella pneumoniae [3]): >100 µg/mL; Activity (Candida albicans [13]): >100 µg/mL; inhibition zone (IZ) (Aspergillus fumigatus [14]): 15 mm; Activity [16]: >100 µg/mL |
| 12.5 mg/L (≈ 26 µM) | 25 mg/L (≈ 52 µM) | 12.5 mg/L (≈ 26 µM) | 25 mg/L (≈ 52 µM) | > 100 mg/L | > 100 mg/L | 12.5 mg/L (≈ 26 µM) | 6.25 mg/L (≈ 13 µM) | Cc1ccc(OCc2nnc(-c3cc(-c4cc(F)c(Cl)cc4Cl)nc4ccccc34)o2)cc1 | 10 mm | 8 mm | 100 mg/L (≈ 208 µM) | 50 mg/L (≈ 104 µM) | 25 mg/L (≈ 52 µM) | 50 mg/L (≈ 104 µM) |  | 15 mm | > 100 mg/L | > 100 mg/L | 25 mg/L (≈ 52 µM) | 6.25 mg/L (≈ 13 µM) | inhibition zone (IZ) (Staphylococcus aureus [1]): 15 mm; inhibition zone (IZ) (Klebsiella pneumoniae [3]): 15 mm; Activity (Candida albicans [13]): >100 µg/mL; Activity (Aspergillus fumigatus [14]): >100 µg/mL; inhibition zone (IZ) [16]: 17 mm |
